Publication PMC9302689 (British Journal of Clinical Pharmacology, 2022)

Key:
SERT = SERT (Homo sapiens, UniProt P31645); assay: In vitro binding affinity, SERT; conditions: read-out: Ki, SERT; preclinical in vitro panel
α1A‐adrenoceptor = target: T1, α1A‐adrenoceptor (Homo sapiens, UniProt P35348); assay: In vitro binding affinity, α1A-adrenoceptor; conditions: read-out: Ki, α1A-adrenoceptor; preclinical in vitro panel
T1 sequence (P35348 1-466): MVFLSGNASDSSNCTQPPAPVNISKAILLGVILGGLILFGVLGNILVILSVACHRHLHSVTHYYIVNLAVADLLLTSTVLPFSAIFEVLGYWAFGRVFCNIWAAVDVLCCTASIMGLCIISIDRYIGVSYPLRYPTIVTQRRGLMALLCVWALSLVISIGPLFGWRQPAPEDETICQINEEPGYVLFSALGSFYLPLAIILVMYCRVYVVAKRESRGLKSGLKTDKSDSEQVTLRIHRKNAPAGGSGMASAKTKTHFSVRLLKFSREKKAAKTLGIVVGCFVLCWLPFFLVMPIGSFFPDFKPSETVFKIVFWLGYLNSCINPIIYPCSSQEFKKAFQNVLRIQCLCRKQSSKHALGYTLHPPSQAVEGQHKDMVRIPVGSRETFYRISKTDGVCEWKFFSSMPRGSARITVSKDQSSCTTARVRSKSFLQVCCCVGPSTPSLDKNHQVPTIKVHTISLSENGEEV

healthy male subjects [1] = assay: VAS Bowdle; assay type: in vivo, human; conditions: 12-hour post-dose period
Outline: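 Psychedelic effects were rated on 13 lines scored from 0 (not at all) to 100 mm (extremely), twice pre-dose and at 0.5–10 h post-dose. Change from baseline over 12 h was analysed by MMRM with baseline as covariate. The 3 mg dose group, not placebo, served as the reference.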

dogs = assay: Preclinical multiple dose toxicology study in dogs; assay type: in vivo
healthy male subjects [2] = assay: Treatment emergent adverse events; assay type: in vivo, human; conditions: for Incidence of TEAE: Dizziness / Incidence of TEAE: Dizziness postural / Incidence of TEAE: Fatigue / Incidence of TEAE: Headache / Incidence of TEAE: Nausea / Incidence of TEAE: Oropharyngeal pain / Incidence of TEAE: Presyncope / Incidence of TEAE: Pruritus / Incidence of TEAE: Somnolence / Incidence of TEAE: Vomiting: n = 8

Sequence of SERT (P31645 whole entry, species assumed): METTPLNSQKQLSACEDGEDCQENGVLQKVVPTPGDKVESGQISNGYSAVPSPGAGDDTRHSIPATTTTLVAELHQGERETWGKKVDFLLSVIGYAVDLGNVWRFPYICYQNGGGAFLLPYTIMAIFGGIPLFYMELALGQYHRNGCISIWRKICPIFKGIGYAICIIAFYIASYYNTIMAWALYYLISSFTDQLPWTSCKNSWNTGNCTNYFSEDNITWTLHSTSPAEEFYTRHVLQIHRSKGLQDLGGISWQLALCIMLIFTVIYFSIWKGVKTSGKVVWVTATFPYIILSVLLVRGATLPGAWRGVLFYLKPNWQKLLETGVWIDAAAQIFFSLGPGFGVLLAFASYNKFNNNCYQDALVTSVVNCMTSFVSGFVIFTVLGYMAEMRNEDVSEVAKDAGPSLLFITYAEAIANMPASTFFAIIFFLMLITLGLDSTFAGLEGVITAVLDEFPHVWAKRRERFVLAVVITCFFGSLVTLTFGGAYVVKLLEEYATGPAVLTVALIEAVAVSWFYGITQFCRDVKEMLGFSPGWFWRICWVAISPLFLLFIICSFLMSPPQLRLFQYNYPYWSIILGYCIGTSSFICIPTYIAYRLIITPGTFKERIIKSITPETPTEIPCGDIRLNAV

## CN1CCC23CCCCC2C1Cc1ccc(C(N)=O)cc13 (stereo not drawn) [ALKS 7119, (9α, 13α)‐17‐methylmorphinan‐3‐carboxamide]
SERT
  Ki: 35 nM
α1A‐adrenoceptor
  Ki: 980 nM
Healthy male subjects [1]; 3 mg single oral dose
  VAS Bowdle “external perception”, LSM CFB: 0.00
  VAS Bowdle “feeling high”, LSM CFB: 0.00
  VAS Bowdle “internal perception”, LSM CFB: 0.00
Healthy male subjects [1]; 10 mg single oral dose
  VAS Bowdle “external perception”, LSM CFB: 0.00
  VAS Bowdle “feeling high”, LSM CFB: 0.00
  VAS Bowdle “internal perception”, LSM CFB: 0.00
Healthy male subjects [1]; 25 mg single oral dose
  VAS Bowdle “external perception”, LSM CFB: 0.00
  VAS Bowdle “feeling high”, LSM CFB: 0.00
  VAS Bowdle “internal perception”, LSM CFB: 0.00
Healthy male subjects [1]; 50 mg single oral dose
  VAS Bowdle “external perception”, LSM CFB: 0.00
  VAS Bowdle “feeling high”, LSM CFB: 0.00
  VAS Bowdle “internal perception”, LSM CFB: 0.00
Healthy male subjects [1]; 75 mg single oral dose
  VAS Bowdle “external perception”, LSM CFB: 0.00
  VAS Bowdle “feeling high”, LSM CFB: 0.00
  VAS Bowdle “internal perception”, LSM CFB: 0.00
Healthy male subjects [1]; 100 mg single oral dose
  VAS Bowdle “external perception”, LSM CFB: 0.00
  VAS Bowdle “feeling high”, LSM CFB: 0.00
  VAS Bowdle “internal perception”, LSM CFB: 0.00
Healthy male subjects [1]; 125 mg single oral dose
  VAS Bowdle “external perception”, LSM CFB: 0.00
  VAS Bowdle “feeling high”, LSM CFB: 0.00
  VAS Bowdle “internal perception”, LSM CFB: 0.00
Healthy male subjects [1]; 150 mg single oral dose
  VAS Bowdle “external perception”, LSM CFB: 0.00
  VAS Bowdle “feeling high”, LSM CFB: 0.00
  VAS Bowdle “internal perception”, LSM CFB: 0.00
Healthy male subjects [1]; 175 mg single oral dose
  VAS Bowdle “external perception”, LSM CFB: 0.00
  VAS Bowdle “feeling high”, LSM CFB: 0.00
  VAS Bowdle “internal perception”, LSM CFB: 0.00
Healthy male subjects [1]; 200 mg single oral dose
  VAS Bowdle “external perception”, LSM CFB: 0.00
  VAS Bowdle “feeling high”, LSM CFB: 0.00
  VAS Bowdle “internal perception”, LSM CFB: 0.00
dogs; dog NOAEL
  human equivalent dose (HED) of NOAEL: 97.2 mg
dogs; dogs, multiple dose toxicology
  NOAEL: 3 mg/kg
Healthy male subjects [2]; 3 mg single oral dose
  Incidence of TEAE: Dizziness: 0
  Incidence of TEAE: Dizziness postural: 0
  Incidence of TEAE: Fatigue: 3
  Incidence of TEAE: Headache: 0
  Incidence of TEAE: Nausea: 0
  Incidence of TEAE: Oropharyngeal pain: 0
  Incidence of TEAE: Presyncope: 0
  Incidence of TEAE: Pruritus: 0
  Incidence of TEAE: Somnolence: 0
  Incidence of TEAE: Vomiting: 0
Healthy male subjects [2]; 10 mg single oral dose
  Incidence of TEAE: Dizziness: 0
  Incidence of TEAE: Dizziness postural: 0
  Incidence of TEAE: Fatigue: 1
  Incidence of TEAE: Headache: 1
  Incidence of TEAE: Nausea: 0
  Incidence of TEAE: Oropharyngeal pain: 0
  Incidence of TEAE: Presyncope: 1
  Incidence of TEAE: Pruritus: 0
  Incidence of TEAE: Somnolence: 1
  Incidence of TEAE: Vomiting: 0
Healthy male subjects [2]; 25 mg single oral dose
  Incidence of TEAE: Dizziness: 0
  Incidence of TEAE: Dizziness postural: 0
  Incidence of TEAE: Fatigue: 2
  Incidence of TEAE: Headache: 0
  Incidence of TEAE: Nausea: 0
  Incidence of TEAE: Oropharyngeal pain: 0
  Incidence of TEAE: Presyncope: 1
  Incidence of TEAE: Pruritus: 0
  Incidence of TEAE: Somnolence: 0
  Incidence of TEAE: Vomiting: 0
Healthy male subjects [2]; 50 mg single oral dose
  Incidence of TEAE: Dizziness: 0
  Incidence of TEAE: Dizziness postural: 0
  Incidence of TEAE: Fatigue: 0
  Incidence of TEAE: Headache: 2
  Incidence of TEAE: Nausea: 1
  Incidence of TEAE: Oropharyngeal pain: 0
  Incidence of TEAE: Presyncope: 1
  Incidence of TEAE: Pruritus: 0
  Incidence of TEAE: Somnolence: 2
  Incidence of TEAE: Vomiting: 0
Healthy male subjects [2]; 75 mg single oral dose
  Incidence of TEAE: Dizziness: 0
  Incidence of TEAE: Dizziness postural: 0
  Incidence of TEAE: Fatigue: 0
  Incidence of TEAE: Headache: 3
  Incidence of TEAE: Nausea: 3
  Incidence of TEAE: Oropharyngeal pain: 0
  Incidence of TEAE: Presyncope: 3
  Incidence of TEAE: Pruritus: 0
  Incidence of TEAE: Somnolence: 1
  Incidence of TEAE: Vomiting: 2
Healthy male subjects [2]; 100 mg single oral dose
  Incidence of TEAE: Dizziness: 0
  Incidence of TEAE: Dizziness postural: 2
  Incidence of TEAE: Fatigue: 0
  Incidence of TEAE: Headache: 3
  Incidence of TEAE: Nausea: 3
  Incidence of TEAE: Oropharyngeal pain: 0
  Incidence of TEAE: Presyncope: 1
  Incidence of TEAE: Pruritus: 0
  Incidence of TEAE: Somnolence: 2
  Incidence of TEAE: Vomiting: 1
Healthy male subjects [2]; 125 mg single oral dose
  Incidence of TEAE: Dizziness: 1
  Incidence of TEAE: Dizziness postural: 0
  Incidence of TEAE: Fatigue: 0
  Incidence of TEAE: Headache: 2
  Incidence of TEAE: Nausea: 2
  Incidence of TEAE: Oropharyngeal pain: 0
  Incidence of TEAE: Presyncope: 0
  Incidence of TEAE: Pruritus: 1
  Incidence of TEAE: Somnolence: 0
  Incidence of TEAE: Vomiting: 0
Healthy male subjects [2]; 150 mg single oral dose
  Incidence of TEAE: Dizziness: 1
  Incidence of TEAE: Dizziness postural: 0
  Incidence of TEAE: Fatigue: 1
  Incidence of TEAE: Headache: 2
  Incidence of TEAE: Nausea: 5
  Incidence of TEAE: Oropharyngeal pain: 0
  Incidence of TEAE: Presyncope: 3
  Incidence of TEAE: Pruritus: 0
  Incidence of TEAE: Somnolence: 1
  Incidence of TEAE: Vomiting: 1
Healthy male subjects [2]; 175 mg single oral dose
  Incidence of TEAE: Dizziness: 0
  Incidence of TEAE: Dizziness postural: 0
  Incidence of TEAE: Fatigue: 0
  Incidence of TEAE: Headache: 0
  Incidence of TEAE: Nausea: 5
  Incidence of TEAE: Oropharyngeal pain: 0
  Incidence of TEAE: Presyncope: 4
  Incidence of TEAE: Pruritus: 0
  Incidence of TEAE: Somnolence: 1
  Incidence of TEAE: Vomiting: 0
Healthy male subjects [2]; 200 mg single oral dose
  Incidence of TEAE: Dizziness: 2
  Incidence of TEAE: Dizziness postural: 0
  Incidence of TEAE: Fatigue: 1
  Incidence of TEAE: Headache: 3
  Incidence of TEAE: Nausea: 3
  Incidence of TEAE: Oropharyngeal pain: 0
  Incidence of TEAE: Presyncope: 1
  Incidence of TEAE: Pruritus: 2
  Incidence of TEAE: Somnolence: 1
  Incidence of TEAE: Vomiting: 0
Healthy male subjects [2]; all ALKS 7119 doses, 51 of 80 subjects (placebo 40%)
  Subjects reporting TEAEs: 64%
